Assay results published in ChEMBL document CHEMBL3525903 (Drug Metab Dispos, 2013).

Tests used:
P-glycoprotein [1] = test: Permeability assessed as human P-glycoprotein-mediated transport of basolateral to apical side in pig LLC-PK1 cells by measuring nontransporter-related passive membrane permeability by Transwell experiment/liquid scintillation counting; type: ADME, cell-based; settings: read-out: permeability
OCTN2 = molecular target: T1, OCTN2 (Homo sapiens, UniProt O76082); test: Inhibition of OCTN2 (unknown origin) expressed in HEK293 cells assessed as reduction of [3H]carnitine substrate uptake at 100 uM by liquid scintillation counting; type: cell-based; settings: HEK293 cells expressing OCTN2, probe [3H]carnitine
T1 sequence (O76082 whole entry): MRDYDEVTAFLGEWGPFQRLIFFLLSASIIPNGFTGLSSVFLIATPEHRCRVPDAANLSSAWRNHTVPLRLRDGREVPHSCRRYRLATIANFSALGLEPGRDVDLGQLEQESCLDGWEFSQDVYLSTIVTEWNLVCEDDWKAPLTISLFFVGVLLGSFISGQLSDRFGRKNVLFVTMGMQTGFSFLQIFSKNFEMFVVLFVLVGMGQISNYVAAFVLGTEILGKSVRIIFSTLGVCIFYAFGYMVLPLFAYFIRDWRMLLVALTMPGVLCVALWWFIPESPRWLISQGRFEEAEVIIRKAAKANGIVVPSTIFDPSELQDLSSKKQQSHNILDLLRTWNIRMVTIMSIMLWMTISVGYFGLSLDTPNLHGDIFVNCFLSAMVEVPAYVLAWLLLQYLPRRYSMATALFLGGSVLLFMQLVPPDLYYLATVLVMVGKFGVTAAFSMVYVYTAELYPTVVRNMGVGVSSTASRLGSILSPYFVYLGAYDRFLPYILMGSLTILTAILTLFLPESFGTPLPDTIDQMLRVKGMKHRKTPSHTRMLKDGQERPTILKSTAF
Summary of the method: (§1)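 HEK293 cells transiently transfected with OAT, OATP or OCT plasmid (FuGENE6; 24 h, then 24 h more with sodium butyrate), or stable OCTN1/OCTN2 lines; vector-transfected cells as control. Washed, preincubated 15–60 min at 37 °C in modified Krebs-Henseleit/25 mM HEPES buffer. Uptake of radiolabelled substrate, 100 µM inhibitor. Cells lysed in NaOH and counted by scintillation; counts normalised to medium radioactivity and Lowry protein; vector uptake subtracted.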

[2] = molecular target: T2, Solute carrier organic anion transporter family member 1B1 (Homo sapiens, UniProt Q9Y6L6); test: Inhibition of OATP1B1 (unknown origin) expressed in HEK293 cells assessed as reduction of [3H]E217betaG substrate uptake at 100 uM by liquid scintillation counting; type: ADME, cell-based; settings: hek293, 100 µM; summary of the method: as §1
T2 sequence (Q9Y6L6 whole entry): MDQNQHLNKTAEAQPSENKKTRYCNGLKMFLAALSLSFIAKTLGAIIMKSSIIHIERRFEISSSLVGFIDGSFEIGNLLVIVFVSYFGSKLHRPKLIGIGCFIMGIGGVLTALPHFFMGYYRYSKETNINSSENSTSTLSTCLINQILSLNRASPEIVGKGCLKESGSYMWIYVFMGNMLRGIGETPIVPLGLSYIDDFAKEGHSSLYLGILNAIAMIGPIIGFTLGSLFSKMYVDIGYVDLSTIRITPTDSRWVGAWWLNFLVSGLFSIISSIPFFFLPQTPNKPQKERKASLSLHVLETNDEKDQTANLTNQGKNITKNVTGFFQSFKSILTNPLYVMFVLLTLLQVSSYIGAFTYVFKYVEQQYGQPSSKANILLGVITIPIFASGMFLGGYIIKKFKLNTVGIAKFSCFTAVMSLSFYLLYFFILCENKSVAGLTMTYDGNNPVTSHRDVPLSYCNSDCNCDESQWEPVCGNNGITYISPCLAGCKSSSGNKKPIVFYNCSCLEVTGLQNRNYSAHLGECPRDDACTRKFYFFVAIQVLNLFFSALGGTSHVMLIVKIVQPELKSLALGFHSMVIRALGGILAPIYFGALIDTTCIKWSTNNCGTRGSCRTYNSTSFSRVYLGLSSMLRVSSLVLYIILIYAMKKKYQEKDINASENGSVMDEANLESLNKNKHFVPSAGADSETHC

[3] = Permeability assessed as human P-glycoprotein-mediated transport across apical to basolateral side expressed in pig LLC-PK1 cells by measuring membrane permeability time by Transwell experiment/liquid scintillation counting; type: ADME, cell-based
P-glycoprotein [4] = test: Permeability assessed as human P-glycoprotein-mediated transport across apical to basolateral side expressed in pig LLC-PK1 cells at 2 uM by liquid scintillation counting; type: ADME, cell-based
P-glycoprotein [5] = test: Permeability assessed as human P-glycoprotein-mediated active membrane transport by measuring apical to basolateral side expressed in pig LLC-PK1 cells by Transwell experiment/liquid scintillation counting; type: ADME, cell-based; settings: read-out: permeability
P-glycoprotein [6] = test: Permeability assessed as human P-glycoprotein-mediated transport across basolateral to apical side expressed in pig LLC-PK1 cells at 500 uM by liquid scintillation counting; type: ADME, cell-based
P-glycoprotein [7] = test: Permeability assessed as human P-glycoprotein-mediated transport of apical to basolateral side in pig LLC-PK1 cells by measuring nontransporter-related passive membrane permeability by Transwell experiment/liquid scintillation counting; type: ADME, cell-based; settings: read-out: permeability
P-glycoprotein [8] = test: Permeability assessed as human P-glycoprotein-mediated transport across apical to basolateral side expressed in pig LLC-PK1 cells by Transwell experiment/liquid scintillation counting; type: ADME, cell-based
P-glycoprotein [9] = test: Permeability assessed as human P-glycoprotein-mediated transport across apical to basolateral side expressed in pig LLC-PK1 cells at 500 uM by liquid scintillation counting; type: ADME, cell-based
[10] = Permeability assessed as human P-glycoprotein-mediated transport across basolateral to apical side expressed in pig LLC-PK1 cells by measuring membrane permeability time by Transwell experiment/liquid scintillation counting; type: ADME, cell-based
[11] = molecular target: T3, Solute carrier family 22 member 11 (Homo sapiens, UniProt Q9NSA0); test: Inhibition of OAT4 (unknown origin) expressed in HEK293 cells assessed as reduction of [3H]E-sul substrate uptake at 100 uM by liquid scintillation counting; type: ADME, cell-based; settings: hek293, 100 µM; summary of the method: as §1
T3 sequence (Q9NSA0 whole entry): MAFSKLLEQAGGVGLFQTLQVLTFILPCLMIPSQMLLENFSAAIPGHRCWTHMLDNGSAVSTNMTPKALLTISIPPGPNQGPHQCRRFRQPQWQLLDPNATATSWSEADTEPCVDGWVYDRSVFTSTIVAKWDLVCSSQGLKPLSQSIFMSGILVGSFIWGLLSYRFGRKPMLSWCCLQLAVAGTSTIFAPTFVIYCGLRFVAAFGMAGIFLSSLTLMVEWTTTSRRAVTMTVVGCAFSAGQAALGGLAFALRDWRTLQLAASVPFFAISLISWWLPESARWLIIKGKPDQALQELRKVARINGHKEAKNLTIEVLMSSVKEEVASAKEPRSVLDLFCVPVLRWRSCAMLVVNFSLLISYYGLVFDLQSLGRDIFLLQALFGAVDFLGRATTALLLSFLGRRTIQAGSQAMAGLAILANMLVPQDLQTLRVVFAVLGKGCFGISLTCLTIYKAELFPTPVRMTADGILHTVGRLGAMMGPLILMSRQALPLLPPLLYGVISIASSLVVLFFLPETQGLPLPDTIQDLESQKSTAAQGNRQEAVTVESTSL

CC#CCn1c(N2CCC[C@@H](N)C2)nc2c1c(=O)n(Cc1nc(C)c3ccccc3n1)c(=O)n2C [LINAGLIPTIN]
Papp B→A (P-glycoprotein [1]): 14.7 ×10⁻⁶ cm/s | inhibition at 100 µM (OCTN2): 15.5% | inhibition (INH) [2]: 35.5% | Time [3]: 4.4 h | Papp A→B at 2 µM (P-glycoprotein [4]): 4.21 ×10⁻⁶ cm/s | Papp A→B (P-glycoprotein [5]): 25.1 ×10⁻⁶ cm/s | Papp B→A at 500 µM (P-glycoprotein [6]): 15.7 ×10⁻⁶ cm/s | Papp A→B (P-glycoprotein [7]): 27.3 ×10⁻⁶ cm/s | Km (P-glycoprotein [8]): 220 µM | Papp A→B at 500 µM (P-glycoprotein [9]): 26.7 ×10⁻⁶ cm/s | Time [10]: 2.71 h | inhibition (INH) [11]: 0%
